Source: ChEMBL document CHEMBL1136925, “Structure-activity relationship of cyanine tau aggregation inhibitors” (J Med Chem, 2009)
The source made the active and inactive calls. The calls are words filed in the database; no cut-off is given here.

Columns and labels:
[1] = Inhibition of His-tagged human recombinant 2N4R tau protein aggregation assessed as inhibition octadecyl sulphate-induced fibrillation by filter trap assay
Homo sapiens [2] = species: Homo sapiens; assay: Inhibition of His-tagged human recombinan2N4R tau protein aggregation assessed as inhibition octadecyl sulphate-induced fibrillation at 10 uM by filter trap assay
Homo sapiens [3] = species: Homo sapiens; assay: Inhibition of human tau aggregation in human tau P301L mutant expressing JNPL3 transgenic mouse brain slices at 0.1 nM to 1 uM after 7 days; format: tissue-based
Summary of the method: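 Slices from postnatal day 10 JNPL3 mice were cultured 14 days, then exposed 7 days to compound (0.1 nM–1 μM). The contralateral hemisphere received DMSO (0.008%) as control. RIPA extracts were equalized for total protein, incubated in 1% sarkosyl for 30 min at room temperature, and spun 100,000g for 1 h at 20°C. The insoluble pellet was boiled in SDS buffer, immunoblotted with CP27 and quantified by densitometry (n = 3) relative to vehicle.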

Brain [4] = assay: Induction of apoptosis in human tau P301L mutant expressing JNPL3 transgenic mouse brain slice assessed as cleaved PARP1 after 7 days by densitometry; format: tissue-based; details: 168 h
Summary of the method: (§1)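 Cortex and hippocampus slices (400 μm) cut from postnatal day 10 JNPL3 mouse brain, cultured 14 days on membrane inserts in 25% serum medium, then dosed for 7 days. The contralateral hemisphere received DMSO vehicle (0.008% final) as within-animal control. Slices were sonicated in cold RIPA with protease/phosphatase inhibitors and spun 20,000g for 20 min at 4°C. Supernatant α-tubulin and cleaved PARP1 were immunoblotted and quantified by densitometry (n = 3), normalized to vehicle.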

Brain [5] = assay: Induction of apoptosis in human tau P301L mutant expressing JNPL3 transgenic mouse brain slice assessed as change in alpha-tubulin level at 1 nM after 7 days by densitometry; format: tissue-based; details: 168 h, 0.001 µM; summary of the method: as §1
Homo sapiens [6] = species: Homo sapiens; assay: Inhibition of human tau aggregation in human tau P301L mutant expressing JNPL3 transgenic mouse brain slices at 100 nM
Homo sapiens [7] = species: Homo sapiens; assay: Induction of human tau aggregation in human tau P301L mutant expressing JNPL3 transgenic mouse brain slices at >=300 nM
Homo sapiens [8] = species: Homo sapiens; assay: Inhibition of His-tagged human recombinan2N4R tau protein aggregation assessed as inhibition octadecyl sulphate-induced fibrillation up to 10 uM by filter trap assay

| Structure (SMILES) | IC50 [1] [nM] | further results |
| --- | --- | --- |
| CCCN1/C(=C/C=C/C2=[N+](CCC)c3ccccc3C2(C)C)C(C)(C)c2ccccc21 | 2570 |  |
| CCN1/C(=C/C=C/c2oc3ccccc3[n+]2CC)Oc2ccccc21 | > 10000 | Activity (Homo sapiens [2]): inactive |
| CCN1/C(=C/C=C/C=C/c2sc3ccccc3[n+]2CC)Sc2ccccc21 [DITHIAZANINE IODIDE] | 2150 |  |
| CCC(/C=C1\Sc2ccc(OC)cc2N1CCO)=C\c1sc2ccc(OC)cc2[n+]1CCO | 290 |  |
| CCN1/C(=C/C=C/C=C/C=C/c2sc3ccccc3[n+]2CC)Sc2ccccc21 | 5000 |  |

Second part, led by results:

| IC50 [1] [nM] | Structure (SMILES) | further results |
| --- | --- | --- |
| 10000 | CCN1/C(=C/c2sc3ccccc3[n+]2CC)Sc2ccccc21 |  |
| 960 | CCN1/C(=C/C=C/c2sc3ccccc3[n+]2CC)Sc2ccccc21 |  |
| > 10000 | CC(/C=C1\Sc2ccccc2N1CCCS(=O)(=O)[O-])=C\c1sc2ccccc2[n+]1CCCS(=O)(=O)[O-].CC[n+]1ccccc1 |  |
| 280 | CCN1/C(=C/C(C)=C/c2sc3ccccc3[n+]2CC)Sc2ccccc21.[I-] | Activity (Homo sapiens [3]): Active; Activity (Brain [4]): Non-toxic; Activity (Brain [5]): Non-toxic; Activity (Homo sapiens [6]): inactive; Activity (Homo sapiens [7]): Active |
| 3290 | CCN1/C(=C/C(C)=C/c2sc3c4ccccc4ccc3[n+]2CC)Sc2c1ccc1ccccc21 |  |
| > 10000 | CCCCCCN1/C(=C/C=C/c2sc3ccccc3[n+]2CCCCCC)Sc2ccccc21 | Activity (Homo sapiens [8]): inactive |
